{"source": "ChEMBL document CHEMBL5661979", "about": "“Pharmacological inhibition of BMK1 suppresses tumor growth through promyelocytic leukemia protein” (Cancer Cell, 2010)", "key": {"[1]": {"molecular_target": "Mitogen-activated protein kinase kinase kinase 2 (Homo sapiens, UniProt Q9Y2U5)", "sequence (Q9Y2U5 whole entry)": "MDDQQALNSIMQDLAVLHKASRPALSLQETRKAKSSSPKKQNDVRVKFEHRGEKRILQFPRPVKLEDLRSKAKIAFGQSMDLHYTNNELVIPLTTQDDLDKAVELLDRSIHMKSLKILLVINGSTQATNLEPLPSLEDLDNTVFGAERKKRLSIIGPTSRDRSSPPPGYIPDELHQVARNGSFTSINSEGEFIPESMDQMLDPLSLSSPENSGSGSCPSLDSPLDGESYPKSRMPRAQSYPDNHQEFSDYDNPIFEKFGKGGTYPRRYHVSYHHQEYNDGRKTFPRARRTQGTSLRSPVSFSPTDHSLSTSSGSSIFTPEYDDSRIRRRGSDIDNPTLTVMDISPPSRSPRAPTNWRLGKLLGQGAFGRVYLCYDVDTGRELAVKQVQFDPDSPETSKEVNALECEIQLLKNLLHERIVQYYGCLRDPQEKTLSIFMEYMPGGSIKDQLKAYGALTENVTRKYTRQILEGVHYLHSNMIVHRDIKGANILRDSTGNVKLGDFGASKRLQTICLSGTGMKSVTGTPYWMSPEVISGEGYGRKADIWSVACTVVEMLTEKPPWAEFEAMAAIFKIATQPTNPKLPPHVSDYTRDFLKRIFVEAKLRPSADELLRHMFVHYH", "test": "Inhibition of MAP3K2 in human HeLa cells lysate pre incubated for 15 mins followed by ADP acyl phosphate probe addition and measured after 10 mins by LC-MS/MS analysis", "assay_type": "subcellular"}, "[2]": {"test": "Toxicity in C57Bl/6 mouse assessed as effect on total protein level at 50 mg/kg, ip for 14 days (reference value: 5.8 g/dl)", "assay_type": "organism-based", "details": "in vivo, 336 h, time 14 day"}, "[3]": {"molecular_target": "T1, Dual specificity mitogen-activated protein kinase kinase 6 (Homo sapiens) (UniProt P52564)", "T1 sequence (whole entry)": "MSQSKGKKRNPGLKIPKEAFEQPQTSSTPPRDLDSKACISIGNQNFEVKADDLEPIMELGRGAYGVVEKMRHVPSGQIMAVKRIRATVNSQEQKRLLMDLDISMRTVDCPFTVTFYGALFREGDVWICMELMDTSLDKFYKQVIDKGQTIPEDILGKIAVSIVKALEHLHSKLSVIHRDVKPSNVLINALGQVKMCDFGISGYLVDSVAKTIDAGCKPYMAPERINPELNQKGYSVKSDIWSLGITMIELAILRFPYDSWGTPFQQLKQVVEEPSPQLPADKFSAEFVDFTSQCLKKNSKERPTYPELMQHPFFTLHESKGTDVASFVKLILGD", "test": "Inhibition of MAP2K6 in human HeLa cells lysate at 2 uM pre incubated for 15 mins followed by ADP acyl phosphate probe addition and measured after 10 mins by LC-MS/MS analysis relative to control", "assay_type": "subcellular", "details": "time 25.0 min"}, "[4]": {"molecular_target": "Calcium/calmodulin-dependent protein kinase type 1D (Homo sapiens, UniProt Q8IU85)", "sequence (Q8IU85 whole entry, looked up)": "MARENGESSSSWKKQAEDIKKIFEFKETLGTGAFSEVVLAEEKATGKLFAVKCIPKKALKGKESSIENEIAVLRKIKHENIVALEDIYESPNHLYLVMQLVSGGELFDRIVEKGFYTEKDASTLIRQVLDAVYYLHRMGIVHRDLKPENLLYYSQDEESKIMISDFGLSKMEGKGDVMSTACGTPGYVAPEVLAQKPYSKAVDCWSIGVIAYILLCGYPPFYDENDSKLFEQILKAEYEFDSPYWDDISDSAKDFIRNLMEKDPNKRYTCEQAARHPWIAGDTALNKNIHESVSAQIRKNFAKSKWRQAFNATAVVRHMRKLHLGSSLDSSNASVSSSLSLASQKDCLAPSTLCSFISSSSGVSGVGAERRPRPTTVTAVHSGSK", "test": "Inhibition of CAMK1d in human HeLa cells lysate at 50 uM pre incubated for 15 mins followed by ATP acyl phosphate probe addition and measured after 10 mins by LC-MS/MS analysis relative to control", "assay_type": "subcellular", "details": "time 25.0 min", "outline": "(§1)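 KiNativ-type profiling in HeLa lysate (5 mg/mL total protein). Lysate preincubated 15 min with inhibitor at 50, 10, 2, 0.8 or 0 μM, then ATP or ADP acylphosphate probe added (5 μM final) for 10 min. Reaction stopped with urea and analysed by targeted MS, using up to four fragment ions per kinase peptide-probe conjugate. % inhibition calculated against untreated lysate. Duplicate reactions.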"}, "[5]": {"system": "Lewis lung carcinoma", "test": "In vivo inhibition of […] in mouse LL2 cells allografted in C57Bl/6 mouse assessed as decrease in Grb2 phosphorylation level for 2 weeks by Western blot analysis", "assay_type": "functional, organism-based"}, "[6]": {"molecular_target": "Serine/threonine-protein kinase B-raf (Homo sapiens, UniProt P15056)", "sequence (P15056 whole entry)": "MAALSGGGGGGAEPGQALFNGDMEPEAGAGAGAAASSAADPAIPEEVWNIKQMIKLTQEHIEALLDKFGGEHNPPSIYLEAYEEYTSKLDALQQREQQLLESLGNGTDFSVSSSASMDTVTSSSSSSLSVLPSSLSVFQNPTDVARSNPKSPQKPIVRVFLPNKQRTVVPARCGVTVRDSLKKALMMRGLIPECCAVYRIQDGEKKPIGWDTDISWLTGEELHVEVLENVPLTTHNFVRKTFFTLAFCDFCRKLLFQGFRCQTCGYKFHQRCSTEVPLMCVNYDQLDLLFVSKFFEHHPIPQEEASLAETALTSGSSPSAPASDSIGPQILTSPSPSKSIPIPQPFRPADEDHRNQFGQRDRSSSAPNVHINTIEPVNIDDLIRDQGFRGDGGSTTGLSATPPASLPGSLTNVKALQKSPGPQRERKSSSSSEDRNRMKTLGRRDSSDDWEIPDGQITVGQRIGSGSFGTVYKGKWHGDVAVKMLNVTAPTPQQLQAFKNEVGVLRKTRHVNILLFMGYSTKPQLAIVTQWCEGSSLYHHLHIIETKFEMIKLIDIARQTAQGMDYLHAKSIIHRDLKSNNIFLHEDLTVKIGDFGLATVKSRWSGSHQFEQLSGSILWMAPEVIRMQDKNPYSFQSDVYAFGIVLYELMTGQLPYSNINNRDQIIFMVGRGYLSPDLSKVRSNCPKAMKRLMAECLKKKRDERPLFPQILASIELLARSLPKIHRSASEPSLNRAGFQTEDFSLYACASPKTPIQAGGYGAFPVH", "test": "Inhibition of BRAF in human HeLa cells lysate at 2 uM pre incubated for 15 mins followed by ADP acyl phosphate probe addition and measured after 10 mins by LC-MS/MS analysis relative to control", "assay_type": "subcellular", "details": "time 25.0 min", "outline": "as §1"}, "[7]": {"molecular_target": "Serine/threonine-protein kinase 16 (Homo sapiens, UniProt O75716)", "sequence (O75716 whole entry)": "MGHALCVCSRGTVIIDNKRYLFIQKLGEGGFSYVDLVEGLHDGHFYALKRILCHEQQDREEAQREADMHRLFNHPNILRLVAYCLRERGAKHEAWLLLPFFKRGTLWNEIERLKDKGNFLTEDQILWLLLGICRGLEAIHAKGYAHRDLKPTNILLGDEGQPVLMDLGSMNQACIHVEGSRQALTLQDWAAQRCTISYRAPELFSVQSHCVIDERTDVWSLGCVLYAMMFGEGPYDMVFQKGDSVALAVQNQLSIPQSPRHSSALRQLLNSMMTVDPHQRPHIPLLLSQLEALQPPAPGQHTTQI", "test": "Inhibition of MPSK1 in human HeLa cells lysate at 50 uM pre incubated for 15 mins followed by ATP acyl phosphate probe addition and measured after 10 mins by LC-MS/MS analysis relative to control", "assay_type": "subcellular", "details": "time 25.0 min"}, "[8]": {"molecular_target": "Ribosomal protein S6 kinase alpha-3 (Homo sapiens, UniProt P51812)", "sequence (P51812 whole entry, the tested form may be a part)": "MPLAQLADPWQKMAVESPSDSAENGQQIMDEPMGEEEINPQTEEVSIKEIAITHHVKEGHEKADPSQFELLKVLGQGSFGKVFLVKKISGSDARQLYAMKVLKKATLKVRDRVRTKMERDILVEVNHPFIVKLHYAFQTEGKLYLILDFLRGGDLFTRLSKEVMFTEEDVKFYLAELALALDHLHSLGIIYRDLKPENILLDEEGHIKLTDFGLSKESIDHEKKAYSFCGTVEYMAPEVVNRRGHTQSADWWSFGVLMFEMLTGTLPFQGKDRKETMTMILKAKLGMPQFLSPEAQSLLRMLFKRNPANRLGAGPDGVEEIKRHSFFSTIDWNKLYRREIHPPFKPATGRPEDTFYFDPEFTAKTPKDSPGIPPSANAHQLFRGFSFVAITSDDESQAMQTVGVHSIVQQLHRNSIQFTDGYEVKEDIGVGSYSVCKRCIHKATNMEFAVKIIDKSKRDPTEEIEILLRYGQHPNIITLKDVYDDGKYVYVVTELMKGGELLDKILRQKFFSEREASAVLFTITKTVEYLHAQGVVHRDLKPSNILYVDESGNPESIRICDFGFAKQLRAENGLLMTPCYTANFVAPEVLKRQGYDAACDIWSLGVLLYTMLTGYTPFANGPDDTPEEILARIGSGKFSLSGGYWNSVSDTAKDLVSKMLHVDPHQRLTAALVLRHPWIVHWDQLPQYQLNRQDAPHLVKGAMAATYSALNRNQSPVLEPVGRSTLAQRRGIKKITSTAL", "test": "Inhibition of RSK2 domain 2 in human HeLa cells lysate at 50 uM pre incubated for 15 mins followed by ATP acyl phosphate probe addition and measured after 10 mins by LC-MS/MS analysis relative to control", "assay_type": "subcellular", "details": "time 25.0 min"}, "[9]": {"molecular_target": "Serine/threonine-protein kinase/endoribonuclease IRE1 (Homo sapiens, UniProt O75460)", "test": "Inhibition of IRE1 in human HeLa cells lysate pre incubated for 15 mins followed by ADP acyl phosphate probe addition and measured after 10 mins by LC-MS/MS analysis", "assay_type": "subcellular"}, "[10]": {"molecular_target": "Cyclin-dependent kinase 2 (Homo sapiens, UniProt P24941)", "test": "Inhibition of CDK2 K2 site in human HeLa cells lysate pre incubated for 15 mins followed by ADP acyl phosphate probe addition and measured after 10 mins by LC-MS/MS analysis", "assay_type": "subcellular", "outline": "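KiNativ profiling in HeLa lysate (5 mg/mL total protein). Lysate incubated 15 min with inhibitor at 50, 10, 2, 0.8 or 0 μM. ATP or ADP acylphosphate probe then added (5 μM final) and reacted 10 min. Reaction stopped with urea and analysed by targeted MS, using up to four fragment ions per kinase peptide-probe conjugate. % inhibition taken against untreated lysate. Run in duplicate.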"}, "[11]": {"molecular_target": "Ribosomal protein S6 kinase alpha-1 (Homo sapiens, UniProt Q15418)", "sequence (Q15418 whole entry, the tested form may be a part)": "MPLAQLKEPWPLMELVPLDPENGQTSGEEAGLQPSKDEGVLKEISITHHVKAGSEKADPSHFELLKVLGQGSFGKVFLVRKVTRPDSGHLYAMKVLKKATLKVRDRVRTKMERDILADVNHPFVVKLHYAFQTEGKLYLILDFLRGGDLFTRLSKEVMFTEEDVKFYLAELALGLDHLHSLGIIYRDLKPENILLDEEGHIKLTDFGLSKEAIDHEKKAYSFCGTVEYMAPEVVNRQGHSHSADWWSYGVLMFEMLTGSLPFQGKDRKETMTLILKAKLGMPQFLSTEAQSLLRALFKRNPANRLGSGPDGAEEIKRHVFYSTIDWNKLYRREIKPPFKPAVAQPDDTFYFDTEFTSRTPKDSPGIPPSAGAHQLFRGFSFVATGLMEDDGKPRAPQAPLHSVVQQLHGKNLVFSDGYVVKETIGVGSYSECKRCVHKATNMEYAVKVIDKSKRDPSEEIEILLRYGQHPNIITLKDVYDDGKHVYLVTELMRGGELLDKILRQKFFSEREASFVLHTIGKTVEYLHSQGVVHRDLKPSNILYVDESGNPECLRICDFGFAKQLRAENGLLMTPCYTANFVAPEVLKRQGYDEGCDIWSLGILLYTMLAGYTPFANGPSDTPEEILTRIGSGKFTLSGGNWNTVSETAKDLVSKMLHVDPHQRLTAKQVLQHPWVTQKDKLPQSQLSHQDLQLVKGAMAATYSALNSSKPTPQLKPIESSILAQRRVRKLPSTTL", "test": "Inhibition of RSK1 domain 2 K2 site in human HeLa cells lysate at 2 uM pre incubated for 15 mins followed by ADP acyl phosphate probe addition and measured after 10 mins by LC-MS/MS analysis relative to control", "assay_type": "subcellular", "details": "time 25.0 min"}, "[12]": {"molecular_target": "Insulin-like growth factor 1 receptor (Homo sapiens, UniProt P08069)", "test": "Inhibition of IGF1R in human HeLa cells lysate pre incubated for 15 mins followed by ADP acyl phosphate probe addition and measured after 10 mins by LC-MS/MS analysis", "assay_type": "subcellular"}, "[13]": {"molecular_target": "Serine/threonine-protein kinase PLK1 (Homo sapiens, UniProt P53350)", "sequence (P53350 whole entry)": "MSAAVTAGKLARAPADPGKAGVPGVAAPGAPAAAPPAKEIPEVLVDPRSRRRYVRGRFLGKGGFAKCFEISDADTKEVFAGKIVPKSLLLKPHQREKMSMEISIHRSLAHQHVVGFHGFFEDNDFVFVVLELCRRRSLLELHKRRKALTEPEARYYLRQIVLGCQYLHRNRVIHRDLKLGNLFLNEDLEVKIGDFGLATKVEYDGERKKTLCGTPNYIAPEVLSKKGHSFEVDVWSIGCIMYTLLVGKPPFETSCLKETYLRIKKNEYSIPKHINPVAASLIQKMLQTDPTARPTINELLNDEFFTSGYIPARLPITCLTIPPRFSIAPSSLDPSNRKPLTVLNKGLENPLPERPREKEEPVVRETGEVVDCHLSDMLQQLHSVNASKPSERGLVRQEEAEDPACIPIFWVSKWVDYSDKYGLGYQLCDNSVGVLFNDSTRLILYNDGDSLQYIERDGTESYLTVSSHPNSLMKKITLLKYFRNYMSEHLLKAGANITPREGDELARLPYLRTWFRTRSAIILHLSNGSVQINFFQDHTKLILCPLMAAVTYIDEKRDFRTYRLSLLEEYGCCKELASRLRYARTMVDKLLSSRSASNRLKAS", "test": "Inhibition of PLK1 K2 site in human HeLa cells lysate pre incubated for 15 mins followed by ATP acyl phosphate probe addition and measured after 10 mins by LC-MS/MS analysis", "assay_type": "subcellular"}, "[14]": {"molecular_target": "Serine-protein kinase ATM (Homo sapiens, UniProt Q13315)", "test": "Inhibition of ATM in human HeLa cells lysate at 2 uM pre incubated for 15 mins followed by ADP acyl phosphate probe addition and measured after 10 mins by LC-MS/MS analysis relative to control", "assay_type": "subcellular", "details": "time 25.0 min", "outline": "as §1"}, "[15]": {"molecular_target": "T2, Dual specificity mitogen-activated protein kinase kinase 5 (Homo sapiens) (UniProt Q13163)", "T2 sequence (whole entry)": "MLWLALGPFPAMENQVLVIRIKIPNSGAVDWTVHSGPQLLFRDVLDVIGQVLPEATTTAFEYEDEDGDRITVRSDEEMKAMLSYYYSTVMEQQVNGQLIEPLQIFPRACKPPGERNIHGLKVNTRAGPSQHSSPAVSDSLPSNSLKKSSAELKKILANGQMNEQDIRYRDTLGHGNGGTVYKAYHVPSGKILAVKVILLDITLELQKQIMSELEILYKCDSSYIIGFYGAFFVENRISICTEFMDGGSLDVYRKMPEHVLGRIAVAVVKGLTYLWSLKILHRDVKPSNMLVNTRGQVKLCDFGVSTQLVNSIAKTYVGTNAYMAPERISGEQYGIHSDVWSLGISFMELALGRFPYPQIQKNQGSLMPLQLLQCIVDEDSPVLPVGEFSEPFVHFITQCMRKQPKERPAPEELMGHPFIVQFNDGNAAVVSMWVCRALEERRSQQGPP", "test": "Inhibition of MAP2K5 in human HeLa cells lysate upto 50 uM pre incubated for 15 mins followed by ADP acyl phosphate probe addition and measured after 10 mins by LC-MS/MS analysis", "assay_type": "subcellular", "details": "time 25.0 min"}, "[16]": {"test": "Inhibition of PKD1/2 in human HeLa cells lysate at 10 uM pre incubated for 15 mins followed by ATP acyl phosphate probe addition and measured after 10 mins by LC-MS/MS analysis relative to control", "details": "25 min, condition cancer"}, "[17]": {"molecular_target": "Interleukin-1 receptor-associated kinase 1 (Homo sapiens, UniProt P51617)", "sequence (P51617 whole entry, looked up)": "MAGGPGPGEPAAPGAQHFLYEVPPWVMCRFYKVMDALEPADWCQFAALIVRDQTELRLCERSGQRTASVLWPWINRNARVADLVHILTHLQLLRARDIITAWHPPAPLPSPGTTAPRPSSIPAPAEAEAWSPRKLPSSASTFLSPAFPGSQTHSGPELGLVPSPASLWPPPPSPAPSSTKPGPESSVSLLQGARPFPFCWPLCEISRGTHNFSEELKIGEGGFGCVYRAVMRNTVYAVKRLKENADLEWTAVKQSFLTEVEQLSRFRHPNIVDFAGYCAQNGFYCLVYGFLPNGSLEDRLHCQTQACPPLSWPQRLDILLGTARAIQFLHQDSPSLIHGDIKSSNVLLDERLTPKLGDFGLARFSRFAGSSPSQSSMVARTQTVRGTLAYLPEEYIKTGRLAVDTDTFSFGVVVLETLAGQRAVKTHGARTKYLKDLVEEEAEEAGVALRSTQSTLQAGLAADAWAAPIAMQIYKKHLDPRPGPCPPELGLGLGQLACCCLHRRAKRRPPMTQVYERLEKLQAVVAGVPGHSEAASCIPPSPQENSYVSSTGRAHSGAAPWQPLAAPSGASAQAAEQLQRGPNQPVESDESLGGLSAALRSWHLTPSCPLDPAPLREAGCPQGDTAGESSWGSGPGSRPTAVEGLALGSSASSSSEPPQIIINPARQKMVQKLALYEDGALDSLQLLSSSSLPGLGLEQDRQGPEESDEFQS", "test": "Inhibition of IRAK1 in human HeLa cells lysate at 50 uM pre incubated for 15 mins followed by ATP acyl phosphate probe addition and measured after 10 mins by LC-MS/MS analysis relative to control", "assay_type": "subcellular", "details": "time 25.0 min"}}, "note": "Active and inactive are the calls of the source. The rule behind the calls is not given here."}
{"compound": "CCOc1cc(N2CCC(O)CC2)ccc1Nc1ncc2c(n1)N(C)c1ccccc1C(=O)N2C", "values": [{"measurement": "IC50", "setting": "[1]", "value": "> 50", "unit": "µM"}, {"measurement": "Activity", "setting": "[2]", "value": 5.8, "unit": "g/dL"}, {"measurement": "inhibition", "setting": "[3]", "value": 6.7, "unit": "%"}, {"measurement": "inhibition", "setting": "[4]", "value": -3.1, "unit": "%"}, {"measurement": "inhibition", "setting": "[5]", "value": "Active"}, {"measurement": "inhibition", "setting": "[6]", "value": 10.5, "unit": "%"}, {"measurement": "inhibition", "setting": "[7]", "value": -8.9, "unit": "%"}, {"measurement": "inhibition", "setting": "[8]", "value": 47.7, "unit": "%"}, {"measurement": "IC50", "setting": "[9]", "value": "> 50", "unit": "µM"}, {"measurement": "IC50", "setting": "[10]", "value": "> 50", "unit": "µM"}, {"measurement": "inhibition", "setting": "[11]", "value": -6.4, "unit": "%"}, {"measurement": "IC50", "setting": "[12]", "value": "> 50", "unit": "µM"}, {"measurement": "IC50", "setting": "[13]", "value": "> 50", "unit": "µM"}, {"measurement": "inhibition", "setting": "[14]", "value": 2.3, "unit": "%"}, {"measurement": "inhibition", "setting": "[15]", "value": "inactive"}, {"measurement": "inhibition at 10 µM", "setting": "[16]", "value": -23, "unit": "%"}, {"measurement": "inhibition", "setting": "[17]", "value": -8.3, "unit": "%"}]}
